Measurements reported in ChEMBL document CHEMBL1142421, “Synthesis and inhibitory activity of oligosaccharide thiazolines as a class of mechanism-based inhibitors for endo-beta-N-acetylglucosaminidases” (Bioorg Med Chem, 2008).
pIC50: −log10 of the molar value. Activity calls are given as the source filed them. No cut-off for these calls is given here.

How the values were obtained:
[1] = target: T1, Endo-beta-N-acetylglucosaminidase (Arthrobacter protophormiae) (UniProt Q9ZB22); experiment: Inhibition of Arthrobacter protophormiae endo-beta-N-acetylglucosaminidase upto 500 uM after 5 mins by HPAEC-PED method; details: Glutamicibacter protophormiae
T1 sequence (whole entry): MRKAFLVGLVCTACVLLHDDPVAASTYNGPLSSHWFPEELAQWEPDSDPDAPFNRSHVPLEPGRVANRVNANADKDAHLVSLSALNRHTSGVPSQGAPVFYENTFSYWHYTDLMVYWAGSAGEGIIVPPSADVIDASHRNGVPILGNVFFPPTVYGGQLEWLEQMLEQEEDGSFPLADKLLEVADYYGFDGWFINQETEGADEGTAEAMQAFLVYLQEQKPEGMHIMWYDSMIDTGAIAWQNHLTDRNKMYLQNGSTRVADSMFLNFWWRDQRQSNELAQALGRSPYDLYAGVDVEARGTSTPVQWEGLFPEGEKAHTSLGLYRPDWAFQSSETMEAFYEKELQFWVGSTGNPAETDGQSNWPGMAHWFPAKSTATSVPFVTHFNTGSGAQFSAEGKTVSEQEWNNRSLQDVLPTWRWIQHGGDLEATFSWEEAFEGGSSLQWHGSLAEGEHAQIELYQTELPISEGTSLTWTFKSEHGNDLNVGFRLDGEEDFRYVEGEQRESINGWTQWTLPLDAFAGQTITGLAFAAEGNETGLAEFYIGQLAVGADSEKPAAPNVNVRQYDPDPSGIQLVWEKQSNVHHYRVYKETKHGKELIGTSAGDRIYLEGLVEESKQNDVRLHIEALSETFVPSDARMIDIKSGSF
How it was run: (§1)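 Man9GlcNAc2Asn (500 μM) as substrate in 50 mM phosphate buffer pH 6.5. Limited enzyme is incubated with or without serial dilutions of thiazoline at 30°C for 5 min. Reaction stopped by heating at 100°C for 3 min. Man9GlcNAc hydrolysis product quantified by HPAEC-PED.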

Mucor hiemalis = experiment: Inhibition of Mucor hiemalis endo-beta-N-acetylglucosaminidase upto 500 uM after 5 mins by HPAEC-PED method; how it was run: as §1
[2] = Inhibition of Mucor hiemalis endo-beta-N-acetylglucosaminidase after 5 mins by HPAEC-PED method; how it was run: as §1
[3] = target: T2, Endo-beta-N-acetylglucosaminidase (Arthrobacter protophormiae, UniProt Q9ZB22); experiment: Inhibition of Arthrobacter protophormiae endo-beta-N-acetylglucosaminidase after 5 mins by HPAEC-PED method; design: species or system Glutamicibacter protophormiae; how it was run: as §1
T2 sequence (Q9ZB22 whole entry): T1 sequence (whole entry)

[4] = target: T3, Cytosolic endo-beta-N-acetylglucosaminidase (Homo sapiens, UniProt Q8NFI3); experiment: Inhibition of human endo-beta-N-acetylglucosaminidase expressed in Hek293 cells after 3 mins; format: cell-based
T3 sequence (Q8NFI3 whole entry): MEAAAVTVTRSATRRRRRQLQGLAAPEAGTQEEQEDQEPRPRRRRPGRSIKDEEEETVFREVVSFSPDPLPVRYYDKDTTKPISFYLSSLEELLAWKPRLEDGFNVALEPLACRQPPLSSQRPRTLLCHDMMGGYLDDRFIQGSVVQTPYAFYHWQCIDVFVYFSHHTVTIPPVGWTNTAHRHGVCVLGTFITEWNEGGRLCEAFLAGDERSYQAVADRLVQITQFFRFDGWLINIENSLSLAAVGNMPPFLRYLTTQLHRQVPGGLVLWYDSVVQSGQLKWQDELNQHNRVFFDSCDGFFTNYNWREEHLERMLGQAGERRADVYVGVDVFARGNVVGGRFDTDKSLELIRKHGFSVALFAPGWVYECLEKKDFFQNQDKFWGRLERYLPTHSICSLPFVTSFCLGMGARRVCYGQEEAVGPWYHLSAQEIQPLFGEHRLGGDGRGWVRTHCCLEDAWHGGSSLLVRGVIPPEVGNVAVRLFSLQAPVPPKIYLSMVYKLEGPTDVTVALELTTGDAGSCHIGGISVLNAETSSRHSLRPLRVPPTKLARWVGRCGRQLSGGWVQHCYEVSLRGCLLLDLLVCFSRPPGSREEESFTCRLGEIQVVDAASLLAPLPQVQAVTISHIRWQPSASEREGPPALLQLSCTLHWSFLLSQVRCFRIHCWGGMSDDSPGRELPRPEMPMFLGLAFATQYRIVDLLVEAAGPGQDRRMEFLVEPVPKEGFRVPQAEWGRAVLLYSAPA
How it was run: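 Enzyme source: HEK293 cells transfected with pcDNA-hENGase, extracted 48 h later in Hepes-KOH pH 7.0 with protease inhibitors. The 100,000 × g soluble fraction was assayed in 40 mM Mes-NaOH pH 6.1 with 1 μM Man9GlcNAc2-PA and inhibitor from 10 mM to 0.1 μM, 3 min at 37°C. Reaction stopped by boiling; product quantified by C18 HPLC.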

Flavobacterium sp. [5] = experiment: Inhibition of Flavobacterium sp. endo-beta-N-acetylglucosaminidase at 1uM after 5 mins by HPAEC-PED method
How it was run: (§2)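 Endo-Fsp assay uses Man5GlcNAc2Asn as substrate in 50 mM phosphate buffer pH 6.5. Limited enzyme is incubated with or without thiazoline at 30°C for 5 min, then heated at 100°C for 3 min to stop. Hydrolytic product quantified by HPAEC-PED.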

Flavobacterium sp. [6] = experiment: Inhibition of Flavobacterium sp. endo-beta-N-acetylglucosaminidase at 100 uM after 5 mins by HPAEC-PED method; how it was run: as §2

Activity [1] | Activity (Mucor hiemalis) | pIC50 [2] | pIC50 [3] | pIC50 [4] | inhibition (Flavobacterium sp. [5]) | Activity (Flavobacterium sp. [6]) | SMILES
inactive | inactive |  |  |  |  |  | CC1=N[C@@H]2[C@@H](O)[C@H](O)[C@@H](CO)O[C@H]2S1
 |  | 5.22 | 6.66 | 6.38 | 75% |  | CC1=N[C@@H]2[C@@H](O)[C@H](O[C@@H]3O[C@H](CO[C@H]4O[C@H](CO[C@H]5O[C@H](CO[C@H]6O[C@H](CO)[C@@H](O)[C@H](O)[C@@H]6O)[C@@H](O)[C@H](O)[C@@H]5O)[C@@H](O)[C@H](O[C@@H]5O[C@H](CO)[C@@H](O)[C@H](O[C@@H]6O[C@H](CO)[C@@H](O)[C@H](O)[C@@H]6O)[C@@H]5O)[C@@H]4O)[C@@H](O)[C@H](O[C@@H]4O[C@H](CO)[C@@H](O)[C@H](O)[C@@H]4O[C@@H]4O[C@H](CO)[C@@H](O)[C@H](O)[C@@H]4O[C@@H]4O[C@H](CO)[C@@H](O)[C@H](O)[C@@H]4O)[C@@H]3O)[C@@H](CO)O[C@H]2S1
 |  | 4.10 | 4.42 |  |  | inactive | CC1=N[C@@H]2[C@@H](O)[C@H](O[C@@H]3O[C@H](CO)[C@@H](O)[C@H](O)[C@@H]3O)[C@@H](CO)O[C@H]2S1
 |  | 4.19 | 4.89 |  |  | inactive | CC1=N[C@@H]2[C@@H](O)[C@H](O[C@@H]3O[C@H](CO[C@H]4O[C@H](CO)[C@@H](O)[C@H](O)[C@@H]4O)[C@@H](O)[C@H](O[C@@H]4O[C@H](CO)[C@@H](O)[C@H](O)[C@@H]4O)[C@@H]3O)[C@@H](CO)O[C@H]2S1
